One may read the IC50 as the concentration that inhibits the measured activity by half.

The first experiment relates to RAW264.7. Put plainly: Antiresorptive activity in mouse RAW264.7 cells assessed as inhibition of RANKL-induced osteoclastogenesis after 4 days by TRAP assay. In kind it is functional, cell-based.
Conditions: not given
In short, it runs like this: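 RAW264.7 cells, maintained in DMEM with 10% FBS and penicillin/streptomycin at 37 °C under 5% CO₂, were seeded at 1 × 10³ cells/well in α-MEM. On day 4, cells were fixed in 10% formalin (10 min) and 95% ethanol (1 min), then dried. TRAP activity was measured with 5 mM p-nitrophenylphosphate in 50 mM citrate buffer (pH 4.6, 10 mM tartrate) for 30 min, stopped with 0.1 N NaOH, and read at 410 nm.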
As to `COc1ccc(/C=C/C(=O)c2cccc(-n3cc(-c4ccc(C)cc4)nn3)c2)cc1O`, the inhibition entry was “Dose-dependent effect”.

As to `COc1cc(/C=C/C(=O)c2cccc(-n3cc(-c4ccccc4C(F)(F)F)nn3)c2)ccc1O`, the inhibition result was “Dose-dependent effect”.

As to `COc1ccc(/C=C/C(=O)c2cccc(N=[N+]=[N-])c2)cc1O`, the inhibition entry is “Dose-dependent effect”.

Take `COc1ccc(/C=C/C(=O)c2cccc(-n3cc(-c4ccccc4)nn3)c2)cc1O`: the inhibition result was “Dose-dependent effect”.

The same experiment, now with this note: RAW264.7, 96 h.
Take `COc1ccc(/C=C/C(=O)c2cccc(-n3cc(-c4ccc(C)cc4)nn3)c2)cc1O`: the IC50 came out at 1.7 µM.

`COc1cc(/C=C/C(=O)c2cccc(-n3cc(-c4ccccc4C(F)(F)F)nn3)c2)ccc1O`: the half-maximal inhibitory concentration (IC50) amounted to 5.07 µM.

For the molecule `COc1cc(/C=C/C(=O)c2cccc(-n3cc(-c4ccccc4)nn3)c2)ccc1O`, the concentration for half-maximal inhibition (IC50) came out at 16.8 µM.

Take `COc1ccc(/C=C/C(=O)c2cccc(N=[N+]=[N-])c2)cc1O`: the IC50 was found to be 1.96 µM.

For `COc1ccc(/C=C/C(=O)c2cccc(-n3cc(-c4ccc(F)cc4)nn3)c2)cc1O`, the IC50 amounted to 2.5 µM.

As for `COc1cc(/C=C/C(=O)c2cccc(N=[N+]=[N-])c2)ccc1O`, the concentration for half-maximal inhibition (IC50) was 7.11 µM.

As to `CCCCCc1ccc(-c2cn(-c3cccc(C(=O)/C=C/c4ccc(O)c(OC)c4)c3)nn2)cc1`, the half-maximal inhibitory concentration (IC50) turned out to be 5.78 µM.

For `COc1ccc(-c2cn(-c3cccc(C(=O)/C=C/c4ccc(OC)c(O)c4)c3)nn2)cc1`, the half-maximal inhibitory concentration (IC50) was 6.29 µM.

On to `C=C(C)c1cn(-c2cccc(C(=O)/C=C/c3ccc(OC)c(O)c3)c2)nn1`, for which the half-inhibitory concentration (IC50) worked out at 7.76 µM.

For `COc1cc(/C=C/C(=O)c2cccc(-n3cc(-c4cccc(Cl)c4)nn3)c2)ccc1O`, the half-inhibitory concentration (IC50) stood at 14.3 µM.

Take `COc1ccc(/C=C/C(=O)c2cccc(-n3cc(-c4cccc(Cl)c4)nn3)c2)cc1O`: the 50% inhibitory concentration (IC50) is 6.61 µM.

Take `COc1ccc(/C=C/C(=O)c2cccc(-n3cc(-c4cc(F)cc(F)c4)nn3)c2)cc1O`: the IC50 is 7.14 µM.

For the molecule `COc1ccc(/C=C/C(=O)c2cccc(-n3cc(-c4ccccc4)nn3)c2)cc1O`, the concentration for half-maximal inhibition (IC50) was found to be 1.51 µM.

Take `COc1cc(/C=C/C(=O)c2cccc(-n3cc(-c4ccc(C)cc4)nn3)c2)ccc1O`: the concentration for half-maximal inhibition (IC50) was 15.4 µM.

Take `COc1cc(/C=C/C(=O)c2cccc(-n3cc(C(C)(C)O)nn3)c2)ccc1O`: the concentration for half-maximal inhibition (IC50) was determined as 19.8 µM.

In the case of `C=C(C)c1cn(-c2cccc(C(=O)/C=C/c3ccc(O)c(OC)c3)c2)nn1`, the IC50 worked out at 9.79 µM.

As for `COc1ccc(/C=C/C(=O)c2cccc(-n3cc(-c4ccccc4C(F)(F)F)nn3)c2)cc1O`, the half-inhibitory concentration (IC50) amounted to 9.12 µM.

Regarding `COc1cc(/C=C/C(=O)c2cccc(-n3cc(-c4ccc(Br)cc4)nn3)c2)ccc1O`, the IC50 was 19.1 µM.

Consider `COc1ccc(/C=C/C(=O)c2cccc(-n3cc(C(C)(C)O)nn3)c2)cc1O`, for which the half-maximal inhibitory concentration (IC50) was 17.1 µM.

Regarding `CCCCCc1ccc(-c2cn(-c3cccc(C(=O)/C=C/c4ccc(OC)c(O)c4)c3)nn2)cc1`, the IC50 was more than 30 µM.

In the case of `COc1ccc(-c2cn(-c3cccc(C(=O)/C=C/c4ccc(O)c(OC)c4)c3)nn2)cc1`, the half-maximal inhibitory concentration (IC50) worked out at 7.9 µM.

With `COc1cc(/C=C/C(=O)c2cccc(-n3cc(-c4ccc(F)cc4)nn3)c2)ccc1O`, the 50% inhibitory concentration (IC50) was determined as 6.45 µM.

Consider `COc1cc(/C=C/C(=O)c2cccc(-n3cc(-c4cc(F)cc(F)c4)nn3)c2)ccc1O`, for which the concentration for half-maximal inhibition (IC50) was 22.8 µM.

On to `COc1ccc(/C=C/C(=O)c2cccc(-n3cc(-c4ccc(Br)cc4)nn3)c2)cc1O`, for which the half-inhibitory concentration (IC50) was 6.57 µM.

For the origin of these results see ChEMBL document CHEMBL1777669, “Synthesis of substituted triazolyl curcumin mimics that inhibit RANKL-induced osteoclastogenesis” (Bioorg Med Chem Lett, 2011).
